In ChEMBL document CHEMBL1140546, “3,5-Disubstituted quinolines as novel c-Jun N-terminal kinase inhibitors” (Bioorg Med Chem Lett, 2007):

Molecular target: Mitogen-activated protein kinase 10 (Homo sapiens, UniProt P53779)
Test: Inhibition of JNK3 by HTRF assay
Outline: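 JNK3 phosphorylation of biotinylated-ATF2, final 0.3 nM JNK3, 0.4 nM substrate, 1 μM ATP. The phospho-Thr71-ATF-2 product is detected with a Europium-cryptate-labeled anti-phospho-Thr71-ATF-2 antibody. IC50 values are means of three experiments.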

Sequence of Mitogen-activated protein kinase 10 (P53779 whole entry): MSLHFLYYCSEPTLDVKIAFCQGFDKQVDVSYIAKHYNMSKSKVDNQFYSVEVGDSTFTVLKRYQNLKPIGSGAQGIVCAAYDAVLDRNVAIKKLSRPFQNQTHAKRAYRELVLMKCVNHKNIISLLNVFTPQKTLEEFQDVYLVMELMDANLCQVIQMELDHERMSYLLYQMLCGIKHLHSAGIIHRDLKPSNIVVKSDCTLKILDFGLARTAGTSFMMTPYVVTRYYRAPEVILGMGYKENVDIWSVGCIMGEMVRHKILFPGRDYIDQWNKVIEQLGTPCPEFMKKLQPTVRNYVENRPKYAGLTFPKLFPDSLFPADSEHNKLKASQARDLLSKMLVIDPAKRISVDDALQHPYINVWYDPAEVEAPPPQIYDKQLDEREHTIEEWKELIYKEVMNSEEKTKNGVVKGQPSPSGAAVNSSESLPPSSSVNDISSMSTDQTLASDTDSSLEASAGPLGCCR

| SMILES | IC50 [nM] |
| --- | --- |
| Nc1ccc(-c2cnc3ccc4ccncc4c3c2)cc1 | 510 |
| c1cc2ccc3ncc(-c4ccc(-c5ccn[nH]5)cc4)cc3c2cn1 | 3600 |
| CS(=O)(=O)Nc1ccc(-c2cnc3cccc(Nc4ccc(Cl)cn4)c3c2)cc1 | 120 |
| CC(=O)N(C(C)=O)c1ccc(-c2cnc3ccc4ccncc4c3c2)cc1 | 1600 |
| c1ccc(-c2cnc3ccc4ccncc4c3c2)cc1 | 1000 |
| c1ccc(-c2ccc(-c3cnc4ccc5ccncc5c4c3)cc2)cc1 | > 20000 |
| CS(=O)(=O)Nc1ccc(-c2cnc3cccc(Nc4ncccn4)c3c2)cc1 | 480 |

More lines, in order of falling IC50, values ahead:

| IC50 [nM] | SMILES |
| --- | --- |
| 15000 | CS(=O)(=O)Nc1ccc(-c2cnc3cccc(Nc4ncccc4Cl)c3c2)cc1 |
| 1300 | c1cc2ccc3ncc(-c4ccc(N5CCOCC5)cc4)cc3c2cn1 |
| 930 | CS(=O)(=O)Nc1ccc(-c2cnc3ccc4ccncc4c3c2)cc1 |
| 530 | CC(=O)Nc1ccc(-c2cnc3ccc4ccncc4c3c2)cc1 |
| 210 | CS(=O)(=O)N(c1ccc(-c2cnc3ccc4ccncc4c3c2)cc1)S(C)(=O)=O |
